# Source: ChEMBL document CHEMBL4422640, “Design, synthesis and biological evaluation of tetrazole-containing RXRα ligands as anticancer agents” (Eur J Med Chem, 2019)
# Activity calls are given as the source filed them. The calls are words filed in the database; no cut-off is given here.
# How the values were obtained:
# [1] = molecular target: T1, Retinoic acid receptor RXR-alpha (Homo sapiens) (UniProt P19793); assay: Antagonist activity at Gal4-fused human RXRalpha LBD (unknown origin) assessed as inhibition of 9-cis-retinoic acid-induced transactivation at 1 to 50 uM after 18 hrs by cell-based dual luciferase reporter gene assay
# T1 sequence (whole entry): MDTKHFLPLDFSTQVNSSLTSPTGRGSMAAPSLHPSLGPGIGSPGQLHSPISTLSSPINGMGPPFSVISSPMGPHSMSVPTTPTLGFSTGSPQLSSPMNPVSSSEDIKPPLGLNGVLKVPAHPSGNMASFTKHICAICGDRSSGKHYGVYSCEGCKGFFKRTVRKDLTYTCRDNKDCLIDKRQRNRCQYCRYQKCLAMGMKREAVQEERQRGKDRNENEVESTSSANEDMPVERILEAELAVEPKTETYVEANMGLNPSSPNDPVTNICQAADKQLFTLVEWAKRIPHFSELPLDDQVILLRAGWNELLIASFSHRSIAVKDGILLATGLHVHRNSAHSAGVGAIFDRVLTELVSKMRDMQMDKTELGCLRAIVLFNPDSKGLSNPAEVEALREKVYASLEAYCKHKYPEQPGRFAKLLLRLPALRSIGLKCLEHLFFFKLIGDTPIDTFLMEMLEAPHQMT
# In short: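 Cells transfected with Gal4 reporter plus Gal4-RXRα/LBD plasmids for 24 h, then treated with compounds at 1, 10 and 50 µM in the presence of 9-cis-RA for 18 h. Firefly luciferase read from lysates, normalized to Renilla. A compound counted as antagonist when inhibition was dose-dependent.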
# MCF7 [2] = assay: Growth inhibition of human MCF7 cells after 48 hrs by MTT assay; type: functional, cell-based; conditions: MCF7, 48 h
# In short: (§1)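 MDA-MB-231 grown in DMEM, MCF-7 in MEM, each with 10% FBS, 37 °C, 5% CO2. Confluent cells exposed to compound, 0.195–100 μM, for 48 h. Then 2 mg/mL MTT for 4 h at 37 °C, formazan dissolved in DMSO, absorbance read at 490 nm. IC50 values are the mean of three independent experiments.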
# MDA-MB-231 = assay: Growth inhibition of human MDA-MB-231 cells after 48 hrs by MTT assay; type: functional, cell-based; conditions: MDA-MB-231, 48 h; in short: as §1
# [3] = molecular target: T2, Retinoic acid receptor RXR-alpha (Homo sapiens, UniProt P19793); assay: Inhibition of 9-cis-retinoic acid competition binding to RXRalpha LBD (unknown origin) by fluorescence quenching method
# T2 sequence (P19793 whole entry): T1 sequence (whole entry)
# MCF7 [4] = assay: Induction of apoptosis in human MCF7 cells assessed as increase in PARP cleavage at 30 uM after 12 hrs in presence of siRNA by Immunoblotting analysis; type: functional, cell-based
# In short: (§2)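 Cells transfected (Lipofectamine 2000) with control or RXRα siRNA for 48 h. HeLa (MEM, 10% FBS) then given compound at 20 μM for 8 h; MCF-7 (MEM, 10% FBS) given 30 μM for 12 h. Lysates run on 10% SDS-PAGE, transferred to nitrocellulose, probed for PARP cleavage and detected by ECL.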
# [5] = molecular target: T1, Retinoic acid receptor RXR-alpha (Homo sapiens); assay: Inhibition of RXRalpha in human HeLa cells assessed as increase in PARP cleavage at 15 uM after 8 hrs in presence of TNFalpha by Immunoblotting analysis; type: cell-based
# In short: (§3)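 Cells kept in medium with 0% FBS and treated with compound together with TNF-α (20 ng/mL). Exposure was 8 h for HeLa and 12 h for MCF-7. PARP cleavage read by immunoblot: 10% SDS-PAGE, nitrocellulose, blocking in 5% milk/TBST, HRP secondary antibody, ECL.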
# HeLa = assay: Induction of apoptosis in human HeLa cells assessed as increase in PARP cleavage at 20 uM after 8 hrs in presence of RXRalpha siRNA by Immunoblotting analysis; type: functional, cell-based; in short: as §2
# [6] = molecular target: T1, Retinoic acid receptor RXR-alpha (Homo sapiens); assay: Inhibition of RXRalpha in human MCF7 cells assessed as increase in PARP cleavage after 12 hrs by Immunoblotting analysis; type: cell-based
# In short: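 MCF-7 cells in medium with 0% FBS treated with compounds, with or without TNF-α (20 ng/mL), for 12 h. PARP cleavage read by immunoblot (10% SDS-PAGE, ECL). For the RXRα-dependence check, cells got control or RXRα siRNA for 48 h, then compounds at 30 µM for 12 h.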
# [7] = molecular target: T1, Retinoic acid receptor RXR-alpha (Homo sapiens); assay: Inhibition of RXRalpha in human HeLa cells assessed as increase in PARP cleavage after 8 hrs by Immunoblotting analysis; type: cell-based
# In short: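 HeLa cells in medium with 0% FBS treated with compounds, with or without TNF-α (20 ng/mL), for 8 h. PARP cleavage detected by immunoblot: 10% SDS-PAGE, nitrocellulose, 5% milk/TBST block, ECL detection. For the RXRα-dependence check, cells first got control or RXRα siRNA for 48 h, then compounds at 20 µM for 8 h.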
# [8] = molecular target: T1, Retinoic acid receptor RXR-alpha (Homo sapiens); assay: Inhibition of RXRalpha in human MCF7 cells assessed as increase in PARP cleavage at 30 uM after 12 hrs in presence of TNFalpha by Immunoblotting analysis; type: cell-based; in short: as §3
Compound,Activity [1],IC50 (MCF7 [2]),IC50 (MDA-MB-231),other results
CC1=C(CCc2nnn[nH]2)c2ccccc2/C1=C\c1ccccc1C(F)(F)F,Active,–,–,–
COc1ccc(/C=C2\C=C(Cc3nnn[nH]3)c3ccccc32)cc1,Active,–,–,–
CC1=C(CCc2nnn[nH]2)c2ccccc2/C1=C\c1ccc(C(C)(C)C)cc1,–,31.1 µM,12.5 µM,–
CC1=C(CCc2nnn[nH]2)c2ccccc2/C1=C\c1ccc(Cl)cc1,–,56.3 µM,15.2 µM,–
CC(C)c1ccc(/C=C2\C=C(Cc3nnn[nH]3)c3ccccc32)cc1,Active,–,–,–
CC1=C(CCc2nnn[nH]2)c2ccccc2/C1=C\c1ccccc1Cl,Active,–,–,–
CC1=C(CC(=O)O)c2cc(F)ccc2/C1=C\c1ccc(C(C)C)cc1,–,–,–,Kd [3]: 2.38 µM
CC1=C(CCc2nnn[nH]2)c2ccccc2/C1=C\c1ccc(OC(F)(F)F)cc1,–,17.3 µM,8.9 µM,Activity (MCF7 [4]): inactive; inhibition [5]: Active; Activity (HeLa): inactive; inhibition [6]: Dose-dependent effect; Kd [3]: 1.59 µM; inhibition [7]: Dose-dependent effect; inhibition [8]: Active
CC1=C(Cc2nnn[nH]2)c2ccccc2/C1=C\c1ccccc1C(F)(F)F,–,62.3 µM,40.8 µM,–
COc1ccc(/C=C2/C(C)=C(Cc3nnn[nH]3)c3ccccc32)cc1,–,104 µM,25.7 µM,–
CSc1ccc(/C=C2/C(C)=C(Cc3nnn[nH]3)c3ccccc32)cc1,Active,–,–,–
CC1=C(Cc2nnn[nH]2)c2ccccc2/C1=C\c1cccs1,–,124 µM,53.3 µM,–
CC1=C(CCc2nnn[nH]2)c2ccccc2/C1=C\c1cccc(C(F)(F)F)c1,–,28.8 µM,15.6 µM,–
CC1=C(CCc2nnn[nH]2)c2ccccc2/C1=C\c1cccc2ccccc12,Active,–,–,inhibition [6]: Dose-dependent effect; inhibition [7]: Dose-dependent effect
CC(C)c1ccc(/C=C2\C=C(CCc3nnn[nH]3)c3ccccc32)cc1,–,41.8 µM,15.6 µM,–
CC1=C(Cc2nnn[nH]2)c2ccccc2/C1=C\c1cccc(C(F)(F)F)c1,Active,–,–,–
COc1ccc(/C=C2/C(C)=C(CCc3nnn[nH]3)c3ccccc32)cc1,Active,–,–,–
CSc1ccc(/C=C2/C(C)=C(CCc3nnn[nH]3)c3ccccc32)cc1,Active,–,–,–
CC1=C(Cc2nnn[nH]2)c2ccccc2/C1=C\c1ccc(OC(F)(F)F)cc1,Active,–,–,–
CC(C)c1ccc(/C=C2/C=C(CC(=O)NO)c3cc(F)ccc32)cc1,–,20.8 µM,5 µM,Activity (MCF7 [4]): inactive; inhibition [5]: Active; Activity (HeLa): inactive; Kd [3]: 1.13 µM; inhibition [8]: Active
CC1=C(Cc2nnn[nH]2)c2ccccc2/C1=C\c1ccc(C(C)(C)C)cc1,–,38.4 µM,14.3 µM,–
CC1=C(CCc2nnn[nH]2)c2ccccc2/C1=C\c1ccc(C(C)C)cc1,–,27 µM,12.3 µM,–
CC1=C(Cc2noc(=O)[nH]2)c2ccccc2/C1=C\c1ccc(C(C)C)cc1,–,23.8 µM,9.04 µM,–
CC1=C(Cc2nnn[nH]2)c2ccccc2/C1=C\c1ccc(C(C)C)cc1,–,27.6 µM,8.48 µM,–
CC1=C(Cc2nnn[nH]2)c2ccccc2/C1=C\c1ccc(C(F)(F)F)cc1,Active,–,–,–
CC1=C(CCc2nnn[nH]2)c2ccccc2/C1=C\c1cccc(Cl)c1,–,45.6 µM,24.7 µM,–
CC1=C(CCc2nnn[nH]2)c2ccccc2/C1=C\c1ccc(C(F)(F)F)cc1,–,39.4 µM,22.1 µM,–
